In the M2OR odorant receptor database:

Target: T1, OR1A1 (Homo sapiens) (UniProt Q9P1Q5)
T1 sequence (whole entry): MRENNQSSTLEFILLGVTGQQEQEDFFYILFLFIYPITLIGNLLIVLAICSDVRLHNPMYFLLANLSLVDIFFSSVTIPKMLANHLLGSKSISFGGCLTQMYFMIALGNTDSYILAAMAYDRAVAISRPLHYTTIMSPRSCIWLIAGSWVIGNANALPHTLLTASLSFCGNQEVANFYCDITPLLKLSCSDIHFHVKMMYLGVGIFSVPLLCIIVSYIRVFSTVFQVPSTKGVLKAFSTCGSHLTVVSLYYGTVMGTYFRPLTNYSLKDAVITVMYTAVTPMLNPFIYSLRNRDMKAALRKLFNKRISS
Settings: stereoisomer not certain
In short: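 Transient luciferase assays in mammalian cell lines were common, though methods varied by source. The values come from published papers and their supplementary material, with extra details from the original authors when needed. Responsive refers to a measured signal the original authors judged statistically different from baseline, and non-responsive (inactive) to the remainder.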

Odorant receptor agonist call, active:
C=C(C)C1CC=C(C)CC1 (configuration not stated), CC(C)=CCCC(C)=CCO, O=C(c1ccccc1)c1ccccc1, CCCCCC(=O)CC, CCCCCC1CCC(=O)O1 (configuration not stated), CC(=O)OCc1ccccc1, CCCCC(=O)CC

Odorant receptor agonist call, inactive:
CCCc1ccc(O)c(OC)c1, CCCCCO, CC(C)c1ccc(C=O)cc1, CC(=O)C(C)C(C)=O, CC1(C)C2CC=C(C=O)C1C2 (configuration not stated), CSCSC, CCCCC(C)CCC(=O)O (configuration not stated), CCC(=O)C(=O)CC, CCCC(C)=O, CCCCCC=O, CC(=O)OCCC(C)C, Cc1nccnc1C, CCCCCCCCCC(=O)OCC, COC(=O)C(C)C, CCC(S)C(C)=O (configuration not stated), CC(=O)OCC=C(C)C, CCOC(C)=O, COC1=C(C)OC(C)C1=O (configuration not stated), Cc1cnccn1, CCCCCCCCCC(=O)[O-].[H+], C=CC(=O)CC, C=C1CCC2CC1C2(C)C (configuration not stated), COc1ccccc1, CC(C)(S)CCOC=O, CCC(C)CO (configuration not stated), CC(=O)C=CC1=C(C)CCCC1(C)C, CCO, CC(=O)OCC=Cc1ccccc1, CSC, CCC(C)C(=O)OC (configuration not stated)
